From ChEMBL document CHEMBL5104154, “Thiamine analogues as inhibitors of pyruvate dehydrogenase and discovery of a thiamine analogue with non-thiamine related antiplasmodial activity” (RSC Med Chem, 2022)
Active and inactive are the calls of the source. The calls are words filed in the database; no cut-off is given here.

Columns and labels:
[1] = Cytotoxicity against human HFF cells assessed as inhibition of cell proliferation incubated for 96 hrs by SYBR-based fluorescence assay; assay type: toxicity
How it was run: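 Human foreskin fibroblasts exposed to compounds up to the highest concentration that solubility allowed.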

[2] = Selectivity index, ratio of IC50 for cytotoxicity against human HFF cells to IC50 for antiplasmodial activity against chloroquine-sensitive Plasmodium falciparum 3D7; assay type: toxicity, cell-based; conditions: read-out: Ratio IC50
[3] = molecular target: T1, Pyruvate decarboxylase (Zymomonas mobilis subsp. mobilis, UniProt P06672); assay: Inhibition of Zymomonas mobilis pyruvate decarboxylase incubated for 3 mins using pyruvate as substrate in presence of TPP by spectrophotometric analysis
T1 sequence (P06672 whole entry): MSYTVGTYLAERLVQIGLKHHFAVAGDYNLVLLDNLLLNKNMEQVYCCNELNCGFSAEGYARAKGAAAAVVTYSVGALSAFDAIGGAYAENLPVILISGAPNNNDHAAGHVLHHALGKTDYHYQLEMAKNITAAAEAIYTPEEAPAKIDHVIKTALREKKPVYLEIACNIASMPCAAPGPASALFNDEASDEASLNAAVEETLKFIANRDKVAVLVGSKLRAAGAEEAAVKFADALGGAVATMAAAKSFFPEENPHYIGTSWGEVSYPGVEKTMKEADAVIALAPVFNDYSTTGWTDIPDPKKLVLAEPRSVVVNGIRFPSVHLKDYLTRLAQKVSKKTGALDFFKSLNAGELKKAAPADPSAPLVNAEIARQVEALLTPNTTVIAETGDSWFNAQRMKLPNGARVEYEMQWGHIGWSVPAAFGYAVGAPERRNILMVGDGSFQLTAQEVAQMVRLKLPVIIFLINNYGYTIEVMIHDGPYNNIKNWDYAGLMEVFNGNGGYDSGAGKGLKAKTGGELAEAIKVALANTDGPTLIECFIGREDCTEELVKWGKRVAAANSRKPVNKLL

[4] = system: Plasmodium falciparum; assay: Antiplasmodial activity against chloroquine-sensitive Plasmodium falciparum 3D7 assessed as inhibition of parasite proliferation in presence of 2.2 to 220 uM folic acid by SYBR-based fluorescence assay; assay type: functional, organism-based
[5] = system: Plasmodium falciparum; assay: Antiplasmodial activity against chloroquine-sensitive Plasmodium falciparum 3D7 overexpressing GFP-tagged plasmodium falciparum TPK assessed as inhibition of parasite proliferation in presence of 2.97 uM thiamine by SYBR-based fluorescence assay; assay type: functional, organism-based

Structure (SMILES): Cc1ncc(Cn2cc(CCOC(=O)c3ccccc3)nn2)c(N)n1
- IC50 at 96 h [1]: > 200 µM

Structure (SMILES): Cc1ncc(Cn2cc(CCO)nn2)c(NCc2ccc(Br)cc2)n1
- IC50 at 96 h [1]: 98 µM

Structure (SMILES): Cc1ncc(Cn2cc(CCOC(=O)c3cccc(Cl)c3)nn2)c(N)n1
- selectivity ratio [2]: > 3.2
- IC50 at 96 h [1]: > 200 µM

Structure (SMILES): Cc1ncc(Cn2cc(CCO)nn2)c(N)n1
- Ki [3]: 300 µM

Structure (SMILES): Cc1ncc(Cn2cc(CCOP(=O)(O)OP(=O)(O)O)nn2)c(N)n1
- Ki [3]: 3e-05 µM

Structure (SMILES): COc1ncnc(NS(=O)(=O)c2ccc(N)cc2)c1OC
- Activity [4]: Active

Structure (SMILES): Cc1ncc(C[n+]2csc(CCO)c2C)c(O)n1
- Activity [5]: Active
